Data as given in ChEMBL document CHEMBL1133594, “Structure-function studies on the new growth hormone-releasing peptide, ghrelin: minimal sequence of ghrelin necessary for activation of growth hormone secretagogue receptor 1a” (J Med Chem, 2000).
pEC50, pIC50: −log10 of the molar value. Residues, ends and D or L forms follow the SMILES beside them. *: point of attachment. Octanoyl = CCCCCCCC(=O)*

Tests used:
[1] = biological target: Growth hormone secretagogue receptor type 1 (Homo sapiens, UniProt Q92847); assay: Binding affinity to cloned human growth hormone secretagogue receptor type 1 in a competitive binding assay with [35S]MK-0677 as a radiolabeled ligand
Summary of the method: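 Competition filter binding on crude membranes from HEK293-aequorin stable cells expressing hGHSR1a, 4 µg membrane protein/well. Bound membranes were filtered on 0.5% polyethylenimine-prewet GF/C filters, washed 8 times and counted by scintillation.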

[2] = system: HEK293; assay: Effective dose measuring intracellular calcium elevation in HEK293 cells; type: functional, cell-based; details: Homo sapiens
Summary of the method: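 Apo-aequorin was charged 1 h with 10 µM coelenterazine and 300 µM reduced glutathione in ECB buffer, pH 7.4. 5 × 10^4 cells were injected onto peptide and light integrated over 30 s, then Triton X-100 lysis (0.1% final) read over 10 s. Fractional response = challenge/total luminescence.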

[3] = system: HEK293; assay: Percent activation at 10 uM relative to ghrelin to measure intracellular calcium elevation in HEK293 cells; type: functional, Homo sapiens

Sequence of Growth hormone secretagogue receptor type 1 (Q92847 whole entry): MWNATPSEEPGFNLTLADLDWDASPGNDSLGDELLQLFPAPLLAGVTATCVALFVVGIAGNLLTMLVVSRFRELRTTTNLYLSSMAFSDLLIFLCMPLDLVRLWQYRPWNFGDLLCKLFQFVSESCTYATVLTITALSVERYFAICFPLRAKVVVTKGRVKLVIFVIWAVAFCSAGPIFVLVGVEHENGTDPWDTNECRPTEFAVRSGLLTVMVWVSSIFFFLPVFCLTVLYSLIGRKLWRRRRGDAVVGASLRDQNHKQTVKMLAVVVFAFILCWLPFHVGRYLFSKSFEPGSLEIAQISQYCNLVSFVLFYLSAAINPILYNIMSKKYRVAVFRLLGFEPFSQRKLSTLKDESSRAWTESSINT

pIC50 [1]	Compound	pEC50 [2]	Activation [3] [%]
9.11	CCCCCCCC(=O)OC[C@H](NC(=O)[C@H](CO)NC(=O)CN)C(=O)N[C@@H](Cc1ccccc1)C(=O)N[C@@H](CC(C)C)C(=O)N[C@@H](CO)C(=O)N1CCC[C@H]1C(=O)N[C@@H](CCC(=O)O)C(=O)N[C@@H](Cc1c[nH]cn1)C(=O)N[C@@H](CCC(N)=O)C(=O)N[C@@H](CCCNC(=N)N)C(=O)N[C@H](C(=O)N[C@@H](CCC(N)=O)C(=O)N[C@@H](CCC(N)=O)C(=O)N[C@@H](CCCNC(=N)N)C(=O)N[C@@H](CCCCN)C(=O)N[C@@H](CCC(=O)O)C(=O)N[C@@H](CO)C(N)=O)C(C)C (H-GSS(Octanoyl)FLSPEHQRVQQRKES-NH2) [listing 1 of 2 here]	7.66	–
–	CCCCCCCC(=O)NC[C@H](NC(=O)[C@H](CO)NC(=O)CN)C(=O)N[C@@H](Cc1ccccc1)C(=O)N[C@@H](CC(C)C)C(=O)N[C@@H](CO)C(=O)N1CCC[C@H]1C(=O)N[C@@H](CCC(=O)O)C(=O)N[C@@H](Cc1c[nH]cn1)C(=O)N[C@@H](CCC(N)=O)C(=O)N[C@@H](CCCNC(=N)N)C(=O)N[C@H](C(=O)N[C@@H](CCC(N)=O)C(=O)N[C@@H](CCC(N)=O)C(=O)O)C(C)C [listing 1 of 2 here]	–	102
8.02	CCCCCCCC(=O)OC[C@H](NC(=O)[C@H](CO)NC(=O)CN)C(=O)N[C@@H](Cc1ccccc1)C(=O)N[C@@H](CC(C)C)C(=O)N[C@@H](CO)C(=O)N1CCC[C@H]1C(=O)N[C@@H](CCC(=O)O)C(=O)N[C@@H](Cc1c[nH]cn1)C(=O)N[C@@H](CCC(N)=O)C(=O)N[C@@H](CCCN=C(N)N)C(=O)N[C@H](C(=O)N[C@@H](CCC(N)=O)C(=O)N[C@@H](CCC(N)=O)C(=O)O)C(C)C [listing 1 of 2 here]	7.77	–
–	CCCCCCCC(=O)OC[C@H](NC(=O)[C@H](CO)NC(=O)CN)C(=O)N[C@@H](Cc1ccccc1)C(=O)N[C@@H](CC(C)C)C(=O)N[C@@H](CO)C(=O)N1CCC[C@H]1C(=O)N[C@@H](CCC(=O)O)C(=O)N[C@@H](Cc1c[nH]cn1)C(=O)N[C@@H](CCC(N)=O)C(=O)N[C@@H](CCCN=C(N)N)C(=O)N[C@H](C(=O)N[C@@H](CCC(N)=O)C(=O)N[C@@H](CCC(N)=O)C(=O)N[C@@H](CCCN=C(N)N)C(=O)N[C@@H](CCCCN)C(=O)N[C@@H](CCC(=O)O)C(=O)N[C@@H](CO)C(=O)N[C@@H](CCCCN)C(=O)N[C@@H](CCCCN)C(=O)N1CCC[C@H]1C(=O)N1CCC[C@H]1C(=O)N[C@@H](C)C(N)=O)C(C)C (H-GSS(Octanoyl)FLSPEHQRVQQRKESKKPPA-NH2)	7.82	100
–	CC(C)C[C@H](NC(=O)[C@H](CCCCN)NC(=O)[C@H](C)NC(=O)[C@@H]1CCCN1C(=O)[C@@H]1CCCN1C(=O)[C@H](CCCCN)NC(=O)[C@H](CCCCN)NC(=O)[C@H](CO)NC(=O)[C@H](CCC(=O)O)NC(=O)[C@H](CCCCN)NC(=O)[C@H](CCCNC(=N)N)NC(=O)[C@H](CCC(N)=O)NC(=O)[C@H](CCC(N)=O)NC(=O)[C@@H](NC(=O)[C@H](CCCNC(=N)N)NC(=O)[C@H](CCC(N)=O)NC(=O)[C@H](Cc1cnc[nH]1)NC(=O)[C@H](CCC(=O)O)NC(=O)[C@@H]1CCCN1C(=O)[C@H](CO)NC(=O)[C@H](CC(C)C)NC(=O)[C@H](Cc1ccccc1)NC(=O)[C@H](CO)NC(=O)[C@H](CO)NC(=O)CN)C(C)C)C(=O)N[C@@H](CCC(N)=O)C(=O)N1CCC[C@H]1C(=O)N[C@@H](CCCNC(=N)N)C(=O)O	< 5.00	41
–	CCCCCCCC(=O)OC[C@H](NC(=O)[C@H](CO)NC(=O)CN)C(=O)N[C@@H](Cc1ccccc1)C(=O)N[C@@H](CC(C)C)C(N)=O (H-GSS(Octanoyl)FL-NH2)	7.94	11.5
–	CCCCCCCC(=O)OC[C@H](NC(=O)[C@H](CO)NC(=O)CN)C(=O)N[C@@H](Cc1ccccc1)C(=O)N[C@@H](CC(C)C)C(=O)N[C@@H](CO)C(=O)N1CCC[C@H]1C(=O)N[C@@H](CCC(=O)O)C(=O)N[C@@H](Cc1c[nH]cn1)C(=O)N[C@@H](CCC(N)=O)C(=O)N[C@@H](CCCNC(=N)N)C(=O)N[C@H](C(=O)N[C@@H](CCC(N)=O)C(=O)N[C@@H](CCC(N)=O)C(=O)N[C@@H](CCCNC(=N)N)C(=O)N[C@@H](CCCCN)C(=O)N[C@@H](CCC(=O)O)C(=O)N[C@@H](CO)C(N)=O)C(C)C (H-GSS(Octanoyl)FLSPEHQRVQQRKES-NH2) [listing 2 of 2 here]	–	92
–	CCCCCCCC(=O)OC[C@H](NC(=O)[C@H](CO)NC(=O)CN)C(=O)N[C@@H](Cc1ccccc1)C(=O)N[C@@H](CC(C)C)C(=O)N[C@@H](CO)C(=O)N1CCC[C@H]1C(=O)N[C@@H](CCC(=O)O)C(=O)N[C@@H](Cc1cnc[nH]1)C(=O)N[C@@H](CCC(N)=O)C(=O)N[C@@H](CCCNC(=N)N)C(=O)N[C@H](C(=O)N[C@@H](CCC(N)=O)C(=O)N[C@@H](CCC(N)=O)C(=O)N[C@@H](CCCNC(=N)N)C(=O)N[C@@H](CCCCN)C(=O)N[C@@H](CCC(=O)O)C(=O)N[C@@H](CO)C(=O)N[C@@H](CCCCN)C(=O)N[C@@H](CCCCN)C(=O)N1CCC[C@H]1C(=O)N1CCC[C@H]1C(=O)N[C@@H](C)C(=O)N[C@@H](CCCCN)C(=O)N[C@@H](CC(C)C)C(=O)N[C@@H](CCC(N)=O)C(=O)N1CCC[C@H]1C(=O)N[C@@H](CCCNC(=N)N)C(=O)O)C(C)C	–	100
< 5.00	CCCCCCCC(=O)OC[C@H](NC(=O)[C@H](CO)NC(C)=O)C(=O)N[C@@H](Cc1ccccc1)C(N)=O (Ac-Ser-Ser(Octanoyl)-Phe-NH2)	< 5.00	28
< 5.00	CCCCCCCC(=O)OC[C@H](NC(C)=O)C(=O)N[C@@H](Cc1ccccc1)C(=O)N[C@@H](CC(C)C)C(N)=O (Ac-Ser(Octanoyl)-Phe-Leu-NH2)	5.60	29
–	CC(C)C[C@H](NC(=O)[C@H](CCCCN)NC(=O)[C@H](C)NC(=O)[C@@H]1CCCN1C(=O)[C@@H]1CCCN1C(=O)[C@H](CCCCN)NC(=O)[C@H](CCCCN)NC(=O)[C@H](CO)NC(=O)[C@H](CCC(=O)O)NC(=O)[C@H](CCCCN)NC(=O)[C@H](CCCNC(=N)N)NC(=O)[C@H](CCC(N)=O)NC(=O)[C@H](CCC(N)=O)NC(=O)[C@@H](NC(=O)[C@H](CCCNC(=N)N)NC(=O)[C@H](CCC(N)=O)NC(=O)[C@H](Cc1cnc[nH]1)NC(=O)[C@H](CCC(=O)O)NC(=O)[C@@H]1CCCN1C(=O)[C@H](CO)NC(=O)[C@H](CC(C)C)NC(=O)[C@H](Cc1ccccc1)NC(=O)[C@H](COC(=O)CC12CC3CC(CC(C3)C1)C2)NC(=O)[C@H](CO)NC(=O)CN)C(C)C)C(=O)N[C@@H](CCC(N)=O)C(=O)N1CCC[C@H]1C(=O)N[C@@H](CCCNC(=N)N)C(=O)O	–	95
< 5.00	CCCCCCCC(=O)OC[C@H](NC(=O)[C@H](CO)NC(=O)CN)C(N)=O (H-Gly-Ser-Ser(Octanoyl)-NH2)	< 5.00	28
9.38	CCCCCCCC(=O)NC[C@H](NC(=O)[C@H](CO)NC(=O)CN)C(=O)N[C@@H](Cc1ccccc1)C(=O)N[C@@H](CC(C)C)C(=O)N[C@@H](CO)C(=O)N1CCC[C@H]1C(=O)N[C@@H](CCC(=O)O)C(=O)N[C@@H](Cc1cnc[nH]1)C(=O)N[C@@H](CCC(N)=O)C(=O)N[C@@H](CCCNC(=N)N)C(=O)N[C@H](C(=O)N[C@@H](CCC(N)=O)C(=O)N[C@@H](CCC(N)=O)C(=O)N[C@@H](CCCNC(=N)N)C(=O)N[C@@H](CCCCN)C(=O)N[C@@H](CCC(=O)O)C(=O)N[C@@H](CO)C(=O)N[C@@H](CCCCN)C(=O)N[C@@H](CCCCN)C(=O)N1CCC[C@H]1C(=O)N1CCC[C@H]1C(=O)N[C@@H](C)C(=O)N[C@@H](CCCCN)C(=O)N[C@@H](CC(C)C)C(=O)N[C@@H](CCC(N)=O)C(=O)N1CCC[C@H]1C(=O)N[C@@H](CCCNC(=N)N)C(=O)O)C(C)C	7.51	105
8.10	CCCCCCCC(=O)NC[C@H](NC(=O)[C@H](CO)NC(=O)CN)C(=O)N[C@@H](Cc1ccccc1)C(=O)N[C@@H](CC(C)C)C(=O)N[C@@H](CO)C(=O)N1CCC[C@H]1C(=O)N[C@@H](CCC(=O)O)C(=O)N[C@@H](Cc1c[nH]cn1)C(=O)N[C@@H](CCC(N)=O)C(=O)N[C@@H](CCCNC(=N)N)C(=O)N[C@H](C(=O)N[C@@H](CCC(N)=O)C(=O)N[C@@H](CCC(N)=O)C(=O)O)C(C)C [listing 2 of 2 here]	7.42	–
–	CCCCCCCC(=O)OC[C@H](NC(=O)[C@H](CO)NC(=O)CN)C(=O)N[C@@H](Cc1ccccc1)C(N)=O (H-GSS(Octanoyl)F-NH2)	7.14	91
–	CCCCCCCC(=O)OC[C@H](NC(=O)[C@H](CO)NC(=O)CN)C(=O)N[C@@H](Cc1ccccc1)C(=O)N[C@@H](CC(C)C)C(=O)N[C@@H](CO)C(=O)N1CCC[C@H]1C(=O)N[C@@H](CCC(=O)O)C(=O)N[C@@H](Cc1c[nH]cn1)C(=O)N[C@@H](CCC(N)=O)C(=O)N[C@@H](CCCN=C(N)N)C(=O)N[C@H](C(=O)N[C@@H](CCC(N)=O)C(=O)N[C@@H](CCC(N)=O)C(=O)O)C(C)C [listing 2 of 2 here]	–	97

Compound	pIC50 [1]	pEC50 [2]	Activation [3] [%]
CCCCCCCC(=O)OC[C@H](NC(=O)[C@H](CO)NC(C)=O)C(=O)N[C@@H](Cc1ccccc1)C(=O)N[C@@H](CC(C)C)C(N)=O (Ac-SS(Octanoyl)FL-NH2)	< 5.70	5.94	30
